Screening data (PubChem BioAssay)
An excerpt weighted towards active compounds, which were near 3.7% of everything screened.
Kir21 inh – inhibitors of mouse Kir2.1 inward-rectifier potassium channel; P35561; HEK293-Kir2.1, FluxOR thallium flux fluorescence; hits give low values; B-score at 10 µM; 0.85% of 310,000 active;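 active = fluorescence ratio B-score at or below minus 3 SD of library scores, with starting-brightness B-score within 2 SD, cut at about -4.2 in these data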;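 note: channel flux triggered by added potassium and thallium sulfate stimulus; B-score of peak minus minimum fluorescence over baseline after thallium stimulus; more negative B-score means stronger Kir2.1 block with less thallium influx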
KCNQ1 inh – human KCNQ1 channel inhibition; P51787; CHO-K1 KCNQ1, FluxOR thallium flux fluorescence; hits give high values; B-score at 10 µM; 1.3% of 310,000 active;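 active = compounds whose thallium flux B-score, printed positive for inhibition, exceeds three library SD while starting fluorescence stays within three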;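 note: channel opened by potassium depolarization with thallium stimulus after 20 min compound exposure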
Target sequence (P51787 whole entry, looked up): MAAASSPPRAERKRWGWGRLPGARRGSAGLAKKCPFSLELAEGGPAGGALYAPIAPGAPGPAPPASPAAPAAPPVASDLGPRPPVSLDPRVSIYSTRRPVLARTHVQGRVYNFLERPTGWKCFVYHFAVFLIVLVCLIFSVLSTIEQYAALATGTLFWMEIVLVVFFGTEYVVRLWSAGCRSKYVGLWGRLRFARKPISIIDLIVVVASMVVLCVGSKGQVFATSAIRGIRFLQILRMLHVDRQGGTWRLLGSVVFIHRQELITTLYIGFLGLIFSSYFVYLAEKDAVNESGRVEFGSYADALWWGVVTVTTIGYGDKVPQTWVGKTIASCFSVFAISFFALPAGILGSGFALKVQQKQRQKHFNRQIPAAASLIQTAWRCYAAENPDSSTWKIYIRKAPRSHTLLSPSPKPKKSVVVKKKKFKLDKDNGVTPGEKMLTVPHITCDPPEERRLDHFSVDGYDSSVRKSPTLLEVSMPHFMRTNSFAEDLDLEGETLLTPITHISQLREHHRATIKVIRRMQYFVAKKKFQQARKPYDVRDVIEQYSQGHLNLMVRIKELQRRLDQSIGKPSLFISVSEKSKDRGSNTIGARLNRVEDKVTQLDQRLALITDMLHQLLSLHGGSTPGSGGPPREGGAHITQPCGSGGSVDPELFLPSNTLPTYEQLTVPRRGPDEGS
KCNQ1 act – human KCNQ1 channel potentiation or activation; P51787; CHO-K1 KCNQ1, thallium flux FluxOR fluorescence; hits give high values; B-score at 10 µM; 0.35% of 310,000 active; AID 2648;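 active = fluorescence ratio B-score, a plate-corrected score, at least three library SD, with initial intensity B-score within 5 SD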
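assay system = CHO-K1 cells stably expressing KCNQ1 | medium = assay buffer, equal DMSO in all wells | timing = 37 °C overnight plating, 90-min dark dye load, 20-min compound pretreatment | measured by = kinetic FluxOR thallium fluorescence, 10-s 1-Hz baseline, 110-s post-stimulus read | measure = fluorescence change relative to baseline, converted to B score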
KCNK9 block – human KCNK9 channel inhibition; HEK293 KCNK9, FluxOR thallium flux fluorescence; hits give low values; B-score at 10 µM; 1.2% of 310,000 active; AID 488922;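 active = ratio B-score over 3 SD below the library mean, with starting fluorescence within 5 SD of its mean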;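 note: negative B-score means less thallium flux so channel inhibition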
KCNK3 inh – human KCNK3 channel inhibition, primary screen; O14649; CHO-KCNK3 thallium flux, FluxOR fluorescence; hits give low values; B-score at 10 µM; 0.84% of 340,000 active; AID 602410;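 active = B-score under library mean minus 4 SD, starting fluorescence ratio at most library mean plus 5 SD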;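 note: more negative B-score means stronger inhibition of thallium flux through KCNK3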
hERG protect – hERG (human) protection from proarrhythmic block. CHO-hERG, FluxOR thallium flux, dofetilide IC70 present. activation (rescue from dofetilide block), less the hit threshold, % at 10 µM. 0.51% of 310,000 active. AID 1511;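 active = activation above the mean of controls blocked by dofetilide plus 5 SD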;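 note: thallium influx through hERG after potassium depolarization seen as dye fluorescence rise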
Starred values were filed as active, the others as inactive; i = inactive; · = no result shown.

SMILES	Kir21 inh	KCNQ1 inh	KCNQ1 act	KCNK9 block	KCNK3 inh	hERG protect
O=C(COC(=O)C1CCN(/C=C/C(=O)C(F)(F)F)CC1)Nc1cccc(F)c1	0.77	i	i	i	i	-1
N#Cc1ccccc1Sc1ccccc1C(=O)Nc1ccc2ccccc2c1	-0.28	i	i	i	i	-13
CCC1Nc2ncnc(N3CCN(c4ccccc4)CC3)c2N(Cc2ccc(Br)cc2)C1=O (configuration not stated)	-0.12	i	i	i	i	-15
Cc1c(C(=O)NCCC2=CCCCC2)oc2ccc(S(=O)(=O)N3CCC4(CC3)OCCO4)cc12	-1.5	i	i	i	-9.1*	-21
CCOc1ccc2[nH]c(C(=O)N/N=C/c3ccccc3OC)cc2c1	1.3	i	i	-7.9*	i	-7
CCN(CC)C(=O)C(=O)c1cccn1-c1cccc(OC)c1C#N	0.35	i	i	i	i	-7
C[C@H](CO)N1C[C@H](C)[C@@H](CN(C)Cc2ccncc2)Oc2c(NC(=O)Cc3ccccc3)cccc2C1=O	·	·	·	·	-11*	·
COc1cccc(C(=O)Nc2nc(-c3ccccc3)c(-c3ccccc3)o2)c1	3.7	i	9*	i	i	-7
CCOC(=O)c1sc2ncnc(NCc3ccco3)c2c1C	-1.2	i	37*	i	i	16*
COc1ccc(S(=O)(=O)NCC2CCC(C(=O)NCC(OC)OC)CC2)cc1 (configuration not stated)	-2.9	i	i	i	i	-9
COC(=O)C(Cc1c[nH]c2ccccc12)NC(=O)C(C)C (configuration not stated)	-1.1	i	i	i	i	-6
CN(C)CCCOc1ccc2c(c1)Sc1ccccc1CC2=O	-4.2*	i	i	i	i	-7
Cc1cccc(C(=O)Nc2ccc(C(=O)N3CCCCC3C)cc2)c1 (configuration not stated)	0.54	i	i	-7.6*	i	-9
COc1ccc(N(CC(=O)NC2CC3CCC2C3)S(=O)(=O)c2ccc(C)cc2)cc1OC (configuration not stated)	1.4	i	i	i	i	-9
CS(=O)(=O)c1cccc(C(=O)OCC(=O)NC(=O)Nc2ccccc2F)c1	·	·	·	·	i	·
Cc1cc(O)cc(C)c1NS(=O)(=O)c1ccc2ccccc2c1	-6.6*	i	i	i	i	-16
O=S(=O)(c1cnc(Cl)c(Cl)c1)N1CCCc2ccccc21	-4.6*	i	i	i	i	-6
COc1ccc(C(=O)Nn2c(SCC(=O)c3ccc(Cl)cc3)nc3ccccc3c2=O)cc1	-0.65	i	i	-7.1*	i	-13
CCN(CC)S(=O)(=O)c1cc(NC(=O)c2ccc3c(c2)NC(=O)C(C)S3)ccc1C (configuration not stated)	·	·	·	·	i	·
O=C(CCC1CCCCC1)Nc1cc(Cl)ccc1N1CCOCC1	·	·	·	·	-9*	·
CC1(C(=O)OCC(=O)Nc2ccc(S(=O)(=O)N3CCOCC3)cc2)CC1(Cl)Cl (configuration not stated)	·	·	·	·	i	·
CN(C)CCCNC(=S)NCC(c1ccc(Cl)cc1Cl)c1c[nH]c2ccccc12 (configuration not stated)	-6.5*	i	i	i	i	-14
CCn1c(NCc2c[nH]c3ccccc23)nc2ccccc21	-3.3	i	i	i	i	-12
NC(=O)c1cc([N+](=O)[O-])c(Cl)cc1NCc1cccnc1	·	·	·	·	i	·
CCN(CC(=O)Nc1ccccc1C(F)(F)F)C(=O)CCc1c(C)[nH]c(=O)c(C#N)c1C	2.5	i	i	i	i	-8
SMILES	Kir21 inh	KCNQ1 inh	KCNQ1 act	KCNK9 block	KCNK3 inh	hERG protect
CCCCNC(=O)c1ccc(NC(=O)C2CCCO2)cc1 (configuration not stated)	-0.27	i	i	i	i	40*
O=C(NCCOC(=O)c1c(F)cccc1Cl)c1c(F)cccc1Cl	-0.2	i	i	i	i	-7
CC1CCCCN1C(=O)c1ccc(C(=O)N2CCCCC2C)cc1 (configuration not stated)	-0.28	i	i	i	i	-6
COc1ccc(C(=O)NNC(=O)CSc2nnc(C3CC3)n2C)cc1	-1.2	i	i	i	i	-4
Fc1cc(F)cc(NC(=S)Nc2ccccc2N2CCOCC2)c1	-1.5	i	i	i	i	-16
CCOC(=O)CN(C(=O)COc1nc(-c2ccccc2)cc(C)c1C#N)c1cccc(OC)c1	-3.1	i	i	i	i	-10
COc1ccc2c(c1)C=C(CN1CCC(CO)(CCc3ccccc3)CC1)CO2	0.78	i	i	i	i	-11
Cc1ccc(C)c(NC(=O)CN(C)C(=O)C2COc3ccccc3O2)c1 (configuration not stated)	·	·	·	·	i	·
C=C1/C(=C\C=C2/CCC[C@]3(C)[C@@H]([C@H](C)CCCC(C)(C)O)CC[C@@H]23)C[C@@H](O)C[C@@H]1O	-0.01	7*	i	i	·	-7
CCOc1cc(/C=N/O)ccc1OCc1ccc(F)cc1	-0.79	i	i	i	i	-4
COC(=O)[C@@]12CCCN1[C@H](c1ccc(-c3ccc(C(C)=O)cc3)c(OC)c1)[C@H]1C(=O)N(C)C(=O)[C@H]12	·	·	·	·	i	·
CC(=O)NC(CC(C)C)C(=O)O (configuration not stated)	·	·	·	·	i	·
COC(=O)c1cc(=O)n(Cc2ccc(OC)c(OC)c2)c(=Nc2ccc(F)cc2)s1	0.47	6*	i	i	i	-9
Cc1ccccc1-c1nc(CN2CCC(C(=O)N3CCN(c4ccccn4)CC3)CC2)c(C)o1	-0.54	i	i	i	i	-7
CN(Cc1ccc(F)cc1)C(=O)c1sccc1-c1ccccc1	-7.8*	i	i	i	i	-16
COc1ccc(S(=O)(=O)Nc2nc3ccccc3nc2Nc2ccc3c(c2)OCO3)cc1	-0.46	i	i	i	·	-10
COc1ccc(N(Cc2cc3cc(OC)ccc3[nH]c2=O)S(=O)(=O)c2ccc(NC(C)=O)cc2)cc1	-0.5	i	i	i	i	-23
NC(=O)CSc1nc2ccccc2c(=O)n1Cc1ccco1	-0.9	i	i	i	i	-5
O=c1c2ccc(Cl)cc2[nH]c(=S)n1CCC1=CCCCC1	1.2	i	20*	i	i	25*
CSc1nc(Oc2ccc3ccccc3c2)c2ccccc2n1	-0.01	i	i	-7.2*	i	-10
O=c1[nH]c(-c2cccnc2)nc2sc(-c3ccccc3)cc12	-0.56	i	i	i	i	6.9*
Cc1cc(C)c2c(c1)/C(=N\N=c1\sc3ccccc3n1C)C(=O)N2	-0.17	i	i	i	i	-14
